# Screening data as filed in PubChem.
# DNMT1 inh = human DNMT1 methyltransferase inhibitors, primary screen, biochemical, molecular beacon, fluorescence, HinP1I cleavage, uHTS; DNA (cytosine-5)-methyltransferase 1 (Homo sapiens), P26358; inhibition (reported as % activation of signal), % at 10 µM; 0.83% of 360,000 active; AID 588458, 2011; in the data active = inhibition above about 50%
# Scp-1 inhibitor = Scp-1 phosphatase inhibitors, primary screen, biochemical, colorimetric, uHTS; Carboxy-terminal domain RNA polymerase II polypeptide A small phosphatase 1 (Homo …; Recombinant Scp1, phosphopeptide, malachite green phosphate absorbance; inhibition, % at 20 µM; 0.88% of 340,000 active; AID 493091, 2011;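 active = inhibition above about 50% at 20 µM, limit read from the data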;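 note: plate controls were DMSO wells with enzyme for no effect and wells lacking enzyme for full effect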
#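 Material – SCP-1 phosphatase catalytic domain, residues 76-261 · Buffer or medium – Acidic Tris acetate buffer with magnesium and detergent · Also added – Phospho 17-mer peptide substrate · Compound – single 20 µM dose, 1% DMSO · Times – 45 min room-temperature reaction, 5 min colour, 30 min stabiliser · Technique – Phosphate-binding colour reagent, absorbance read at 630 nm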
# LMPTP inh = LMPTP phosphatase inhibitors, primary screen, biochemical, fluorescence intensity, uHTS. 0.22% of 360,000 active. recombinant LMPTP-A, OMFP fluorogenic substrate. inhibition, % at 20 µM;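 active = compounds that cut the enzyme signal by at least half of the control window in the single-dose screen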;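 note: plate controls were DMSO wells with enzyme plus substrate for no effect and substrate without enzyme for full effect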
# Target sequence (P24666 whole entry, looked up): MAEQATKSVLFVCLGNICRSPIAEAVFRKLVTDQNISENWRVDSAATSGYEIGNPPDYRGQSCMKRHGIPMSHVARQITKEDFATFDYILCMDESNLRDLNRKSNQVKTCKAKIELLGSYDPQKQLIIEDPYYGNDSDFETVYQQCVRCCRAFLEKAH
#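 Assay system: LMPTP-A phosphatase enzyme | Input: 0.625 nM enzyme | Also added: Fluorogenic phosphatase substrate OMFP at 400 µM final | Compound dosing: One test concentration per compound, 20 µM, with 3% DMSO overall | Schedule: 50 min enzyme reaction at room temperature, protected from light | Signal: Fluorescence intensity | Benchmarks: no-enzyme and uninhibited controls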
# STEP block = STEP phosphatase inhibitors, primary screen, biochemical, fluorescence intensity, uHTS; recombinant STEP, OMFP fluorogenic substrate; inhibition, % at 20 µM; 0.25% of 360,000 active; AID 588621, 2011;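 active = inhibition at 20 µM, scaled per plate between control wells, above about 37%, limit read from the data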;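 note: 0% = DMSO with enzyme and substrate and 100% = substrate only without enzyme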
# Target sequence (P54829 whole entry, looked up): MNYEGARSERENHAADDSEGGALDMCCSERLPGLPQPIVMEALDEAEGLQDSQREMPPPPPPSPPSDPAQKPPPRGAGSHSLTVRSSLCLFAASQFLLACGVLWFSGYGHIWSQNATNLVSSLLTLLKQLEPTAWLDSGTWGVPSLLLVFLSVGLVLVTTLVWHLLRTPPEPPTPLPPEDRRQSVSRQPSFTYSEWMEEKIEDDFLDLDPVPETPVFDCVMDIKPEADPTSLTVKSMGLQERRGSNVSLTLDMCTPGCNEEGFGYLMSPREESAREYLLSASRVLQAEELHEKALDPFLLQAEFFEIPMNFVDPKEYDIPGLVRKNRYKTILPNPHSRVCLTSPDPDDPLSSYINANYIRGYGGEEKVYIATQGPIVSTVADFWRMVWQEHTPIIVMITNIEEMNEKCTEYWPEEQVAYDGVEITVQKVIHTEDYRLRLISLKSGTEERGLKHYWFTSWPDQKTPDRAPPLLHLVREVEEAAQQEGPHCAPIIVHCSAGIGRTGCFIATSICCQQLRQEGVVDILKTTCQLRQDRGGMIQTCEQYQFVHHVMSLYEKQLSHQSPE
#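 System: STEP (striatal-enriched tyrosine phosphatase) enzyme, cell-free; medium: Bis-Tris pH 6.0 buffer with DTT, detergent; dosing: 20 µM, 1% DMSO; times: reaction 20 min, ambient temperature; detection: fluorescence, 480/540 nm; read-out basis: normalized % inhibition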
# SUMO1 PPI mod = modulators of SUMO1 protein-protein interactions, primary screen, biochemical, uHTS; Small ubiquitin-related modifier 1 (Homo sapiens), P63165; SUMO1 binding to a labelled peptide, TR-FRET, 1 h; inhibition, % at 20 µM; 0.33% of 360,000 active; in the data active = inhibition above about 37%
# HKDC1 inh = HKDC1 hexokinase inhibitors, primary screen, biochemical, fluorescence, uHTS | Q2TB90 | recombinant HKDC1, G6PDH/diaphorase resazurin coupled fluorescence | inhibition, % at 20 µM | 0.16% of 340,000 active;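 active = inhibition above about 35% when tested at 20 µM, limit read from the data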;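 note: plate controls were DMSO wells with enzyme for no effect and DMSO wells lacking enzyme for full effect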
#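 Assay system – recombinant HKDC1 (HK5) hexokinase enzyme, produced in-house · Input – HKDC1 at 5 µg/mL · Reagent – glucose plus 1 mM ATP as hexokinase substrates · Timing – 90 min reaction incubation at room temperature, dark · Measured by – G6PDH/diaphorase-coupled fluorescence, 1 mM NADP, 100 µM resazurin, 525/613 nm · Benchmarks – DMSO-enzyme wells negative, buffer-substituted wells positive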
# HKDC1 act conf = HKDC1 hexokinase activators, confirmation, biochemical, single concentration | 14% of 740 active | shares compounds with HKDC1 inh | inhibition, % at 20 µM | recombinant HKDC1, G6PDH/diaphorase resazurin fluorescence; stronger effect = lower value;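 active = inhibition at or below a set negative limit, negative inhibition meaning the enzyme was activated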
# Starred values were filed as active, the others as inactive; / = no result shown; ! = not confirmed by another sample. Compounds with a hit are over-represented: about 1.8% of the library has one in this group of screens.
SMILES,DNMT1 inh,Scp-1 inhibitor,LMPTP inh,STEP block,SUMO1 PPI mod,HKDC1 inh,HKDC1 act conf
CCOC(=O)c1[nH]c(C)c(C(=O)OCC(=O)N2CCc3ccccc32)c1C,-4.3,-6.5,-0.4,1.4,6.3,-14.5,/
O=C1NN(c2ccc(F)c(Cl)c2)C(=O)/C1=C\c1cccc(OC(=O)c2cccs2)c1,8.2,26.7,8.3,9.5,22.2,43.7*,27.0
O=C(Cc1ccc(Cl)cc1Cl)OCC(=O)N1CCCCC1,1.9,-7.1,-0.5,0.4,-4.7,-9.1,/
CCOC1(/N=C(\C)NS(=O)(=O)c2ccc(Cl)cc2)C(C)=CC(=O)C=C1C,0.3,-3.0,-0.7,-3.4,8.7,7.9,/
Cc1ccc(N=c2ssnc2Cl)cc1,-1.0,0.6,47.0,7.1,-7.5,-50.8,-43.7*
O=S(=O)(O)c1ccc(O)c2cc(Nc3ccccc3)ccc12,96.0*,95.8*,95.6*,99.4*,120.2*,64.6*,44.1
Cc1ccc(NC(=O)CN2C(=O)C3CC=C(Cl)CC3C2=O)cc1 (stereo not drawn),-1.3,1.4,-0.8,-2.8,1.5,-6.4,/
O=C(N/N=C/c1ccc(-c2ccc(S(=O)(=O)Nc3ncccn3)cc2)o1)c1cc2ccccc2cc1O,85.5*,-18.1,7.8,0.8,38.9*,33.4,-22.2
CCOC(=O)c1ccc(NC(=O)CSc2n[nH]c(-c3ccncc3)n2)cc1,-1.8,11.5,-3.0,-0.4,11.2,39.6*,50.3
O=C(C1=C(c2ccccc2)C(=O)c2ccccc2C1=O)c1ccccc1,-14.8,-20.0,1.0,-0.3,0.8,58.2*,52.0
CN(C)c1ncc(C2=C(Cl)C(=O)C(N3CCCC3)=C(Cl)C2=O)s1,69.2*,18.0,13.5,7.3,34.9,35.1*,19.8
CC(=O)NC1C(=O)N(CCN2CCOCC2)c2ccc(F)cc21 (stereo not drawn),-1.9,-4.2,-1.0,-8.2,8.9,79.3*,61.1
Cc1onc(-c2ccccc2)c1C(=O)NNC(=S)NC(=O)/C=C/c1cccs1,-5.0,-10.7,-1.5,-2.5,-7.2,-57.2,-23.2
COC(=O)CCC(=O)OC1(C)C(=O)C2=COC(c3ccc(OC)cc3)=CC2=C(Br)C1=O (stereo not drawn),/,47.3,/,/,/,36.7*,-0.2
CCN(CC)CCNc1cc(C)nc2c1C(=O)C(=O)C=C2N1CCCCC1,-10.6,-6.8,-0.1,1.2,-23.7,45.2*,57.9
O=S(=O)(O)c1cc(O)c2ccc(Nc3ccccc3)cc2c1,100.0*,99.5*,92.5*,98.7*,82.6*,49.9*,15.8
CCCCc1nc2sc3c(SCCN(C)C)ncnc3c2c2c1CCC2,-2.0,2.3,-6.4,1.9,-30.1,7.3,/
CCN(CC(=O)Nc1c(F)cccc1F)C(=O)/C=C/c1ccc2ccccc2n1,101.8*,85.9*,71.0*,41.7*,77.3*,33.3,13.4
C/C(=N\NC(=O)c1cc(-c2cccnc2)nc2ccccc12)c1ccc(O)cc1O,-4.1,-7.6,-1.2,-0.8,16.9,-40.0,-2.6
FC(F)(F)c1ccccc1NC(=S)NN=C1CCCCCC1,/,-8.0,/,/,/,-38.1,-29.5
NC1=C(Br)C(=O)c2ncccc2C1=O,63.3*,2.2,3.5,5.3,-23.1,37.9*,50.8
O=C(O)c1ccc(N=Cc2c(O)ccc3ccccc23)cc1,-6.3,-5.7,-1.8,-1.5,-12.7,33.4,43.0
Cc1ccc(NC2=C/C(=N\S(=O)(=O)c3cccs3)c3ccccc3C2=O)c(C)c1,32.1,-9.0,8.1,6.2,3.0,40.1*,30.0
CCNC(=O)C1(C)CCCN1C(=O)c1ccc(C#N)cc1 (stereo not drawn),-1.4,/,-0.7,-0.3,-2.2,/,/
COc1cc(/C=C(\C#N)c2nc3ccc(C)cc3[nH]2)cc([N+](=O)[O-])c1O,-4.5,39.9,7.9,8.2,4.0,41.3*,42.2
SMILES,DNMT1 inh,Scp-1 inhibitor,LMPTP inh,STEP block,SUMO1 PPI mod,HKDC1 inh,HKDC1 act conf
Cc1ccc(SSc2cc(C)ccc2N)c(N)c1,-25.6,6.1,-2.2,1.3,17.3,-44.3,-20.9
O=C1C=C(c2c(O)ccc3ccccc23)c2ccccc2C1=O,30.6,4.0,5.2,27.0,-2.8,93.3*,78.1
O/C=c1\ccc2cccc3nc(C(F)(F)F)nc1c23,50.2*,12.3,33.1,0.9,-13.5,40.4*,21.2
CCc1cc(=O)oc2c3c(cc(OCC(=O)NCCCn4ccnc4)c12)OC(C)(C)CC3,0.7,6.8,0.5,-0.7,6.6,1.1,/
CCOc1ccc2nc3cc(NCc4ccc(OC)cc4)ccc3c(N)c2c1,25.9,-1.1,19.2,1.6,110.0*,36.1*,-3.6
COc1ccc(CNC(=O)C(C)OC(=O)CN2C(=O)COc3ccccc32)cc1 (stereo not drawn),5.6,-7.1,0.2,-0.8,1.8,-1.2,/
CCCC(=O)N1CCN(Cc2ccc3c(c2)OCO3)CC1,5.8,6.6,-1.7,-4.7,0.6,-56.9,-3.1
CN(C)c1ccc(NC(=O)CSc2nnc(-c3ccco3)c(-c3ccco3)n2)cc1,-8.4,-3.4,26.8,3.6,-8.5,17.1,/
CC1CCCC(NC(=O)CCNS(=O)(=O)c2ccc(Br)cc2)C1C (stereo not drawn),6.3,4.1,0.9,-0.9,-0.5,12.6,/
COc1ccc(Cn2c(-c3ccccc3)nc3c(c(=O)c4ccccc4n3C)c2=O)cc1,37.5,5.5,4.6,4.4,11.4,-6.6,/
COc1ccc(OC)c(C(c2c(C)[nH][nH]c2=O)c2c(C)[nH][nH]c2=O)c1,-10.9,1.4,-0.5,-3.3,-0.6,0.5,/
Cc1ccc(S(=O)(=O)N(C(=O)c2ccncc2)c2ccc(OC(=O)c3ccncc3)c3ccccc23)cc1,-15.3,6.0,0.9,0.7,0.7,31.6,15.6
CN(C)CCCNc1c2ccccc2nc2ccccc12,48.1,-4.4,43.9,2.4,-67.8,3.3,/
O=C(Cn1ncc2ccccc2c1=O)Nc1cccc(C(F)(F)F)c1,2.8,/,-1.2,1.1,2.3,/,/
Cc1ccc(S(=O)(=O)N2[C@@H](c3ccc(F)cc3)C(C(=O)O)=C[C@H]2CC2CCCC2)cc1,2.8,4.1,0.3,-0.9,9.7,-0.7,/
COc1ccc(C)cc1NC(=O)NNC(=O)C(C)Oc1ccc(F)cc1Cl (stereo not drawn),1.1,4.0,-0.4,3.3,2.0,0.3,/
